# High-throughput results (PubChem)
# In the library only some 2.9% were active in any assay of this set; here they are far more common.
# proKLK7 act = proKLK7 zymogen activators, primary screen, biochemical, fluorescence intensity. Kallikrein-7 (Homo sapiens), P49862. purified proKLK7, EDANS-DABCYL substrate fluorescence; 100% is mature enzyme control, 0% vehicle. activation, % at 7 µM. hit rate 0.9% among 370,000;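 active means activation above the mean of all tested compounds plus 3 SD, computed per campaign excluding outliers beyond control limits, cut at about 13% in these data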
# Wee1 stabilizer = Wee1 degradation inhibitors, primary screen, cell-based, HeLa, Wee1K328M-luciferase, luminescence; HeLa Luc-Wee1K328M stability; 100% = proteasome inhibitor MG132 effect; reporter increase, % at 5 µM; hit rate 1.2% among 220,000; Wee1-like protein kinase (Homo sapiens), P30291;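 active means activation above the mean of all tested compounds plus 3 SD, set per screening run, cut at about 8.8% in these data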;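 further: cells exposed to compound for 20 h before luminescence read; 0% = DMSO alone and 100% = MG132 at 30 µM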
# Target sequence (P30291 whole entry K328M): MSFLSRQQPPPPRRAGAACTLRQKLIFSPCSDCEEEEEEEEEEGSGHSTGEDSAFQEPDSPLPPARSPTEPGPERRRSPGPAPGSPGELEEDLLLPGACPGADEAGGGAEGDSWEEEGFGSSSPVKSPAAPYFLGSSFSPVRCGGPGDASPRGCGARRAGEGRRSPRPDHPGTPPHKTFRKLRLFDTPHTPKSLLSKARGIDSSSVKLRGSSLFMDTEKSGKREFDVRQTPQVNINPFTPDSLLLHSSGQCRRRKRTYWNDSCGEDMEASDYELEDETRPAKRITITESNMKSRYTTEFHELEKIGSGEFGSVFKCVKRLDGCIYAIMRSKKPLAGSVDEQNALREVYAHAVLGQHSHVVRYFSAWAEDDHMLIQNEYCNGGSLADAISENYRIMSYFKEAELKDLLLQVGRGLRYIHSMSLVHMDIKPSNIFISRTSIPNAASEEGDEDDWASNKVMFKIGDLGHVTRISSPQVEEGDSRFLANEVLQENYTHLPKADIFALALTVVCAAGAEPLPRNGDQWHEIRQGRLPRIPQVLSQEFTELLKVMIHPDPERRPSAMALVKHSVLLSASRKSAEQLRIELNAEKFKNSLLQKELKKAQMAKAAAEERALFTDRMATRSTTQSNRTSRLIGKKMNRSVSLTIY
# Runt-SMMHC FRET = inhibitors of RUNX1 Runt–CBFb-SMMHC binding, primary screen, biochemical, FRET, Cerulean-Runt, Venus-CBFb-SMMHC, uHTS; Runt-related transcription factor 1 (Homo sapiens) + Core-binding factor subunit beta …; Cerulean-Runt/Venus-CBFb-SMMHC FRET ratio 530/480, 1 h; inhibition, % at 20 µM; hit rate 0.74% among 220,000; AID 1434, 2008;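 active means mean inhibition across duplicate retests at 20 µM reaching about 50%, limit read from the data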;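 further: 0% = DMSO wells and 100% = wells with excess untagged CBFb-SMMHC; inhibitors lower the FRET ratio by blocking Runt binding to CBFb-SMMHC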
# Runt-CBFb FRET = inhibitors of RUNX1 Runt–CBFb binding, primary screen, biochemical, FRET, Cerulean-Runt, Venus-CBFb, uHTS; Cerulean-Runt/Venus-CBFb FRET ratio 530/480, 1 h; inhibition, % at 20 µM; hit rate 0.46% among 220,000; AID 1496, 2009;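 active means inhibition over about 50% at 20 µM in the single-dose screen, limit read from the data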;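 further: 0% = DMSO wells and 100% = excess unlabeled CBFb competitor control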
#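 Reagent – Venus-CBFb binding partner, 100 nM · Assay system – Cerulean-tagged RUNX1 Runt domain (FRET donor) fusion protein · Input – 100 nM per protein · Incubation – two 1 h room-temperature incubations shielded from light · Measured by – FRET fluorescence · Medium – Tris buffer pH 7.5 with salts and BSA · Benchmarks – unlabeled CBFb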
# AI-2 QS mod = Vibrio harveyi AI-2 quorum sensing modulators, primary screen, JMH597 strain, luminescence/OD600 ratio | Vibrio harveyi JMH597 AI-2 luminescence/OD600 ratio, 9 h; hits give low values; strain lacks LuxN and CqsS sensors; 0 = neutral-control median | activity change, % at 7.5 µM | hit rate 0.4% among 300,000; in the data active means activity change below about -75%, passing the limit was not always enough; inconclusive means no clear call, values can overlap the other calls;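 further: luminescence divided by OD600 gain over 9 h not by final OD600 alone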
# RanGTP-Impb inh = inhibitors of RanGTP-importin-beta interaction, primary screen, biochemical, FRET, CFP-Ran, YFP-importin-beta, homogeneous. inhibition, % (concentration not given with the values). hit rate 1.1% among 300,000. cell-free CFP-Ran/YFP-importin-beta FRET ratio. Ran GTPase (GTP-bound) - importin-beta complex;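 active means more than half of the replicate wells show a fall in the fluorescence ratio signal beyond about 16%, limit read from the data, passing the limit was not always enough; inconclusive means exactly half of the replicate wells pass the set limit; inactive means fewer than half of replicates pass the limit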;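 further: 0% = DMSO wells and 100% = Ran loaded with GDP instead of GTP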
# * marks the source's active call; other numbers are inactive results; ? = inconclusive; nt = no result shown.
SMILES,proKLK7 act,Wee1 stabilizer,Runt-SMMHC FRET,Runt-CBFb FRET,AI-2 QS mod,RanGTP-Impb inh
COC(=O)C[C@H]1CC[C@@H](NS(=O)(=O)c2ccc(C)cc2)[C@@H](CO)O1,0,nt,nt,nt,nt,nt
Cc1cccc(OCC(=O)NCc2nc(-c3ccccc3)no2)c1,0,nt,nt,nt,23,3
Cc1c(Cl)c(=O)n2c(=O)c(Cl)c(C)n12,-112,6,86*,21,4,128*
COC(=O)c1ccc(C(=O)OC)c(NC(=S)N2CCCC(C)C2)c1 (configuration not stated),-3,-1,34,17,6,54*
N#CCc1ccc(NC(=O)/C=C/c2ccc([N+](=O)[O-])o2)cc1,nt,9.3*,-4,10,-43,3
COc1ccc(N2CCN(c3nc(=S)n(-c4ccccc4)c(C)c3C(C)=O)CC2)cc1,0,0,-27,7,35,92*
CCC1(c2ccccc2)NC(=O)N(CC(=O)Nc2ccc3c(c2)CCC3)C1=O (configuration not stated),1,nt,nt,nt,nt,nt
CN(C)C(=O)CSc1nc2ccc(N3C(=O)c4ccccc4C3=O)cc2s1,0,-2,-2,-2,15,0
CC(C)[C@H](NC(=O)C1CC1)C(=O)N1CCC[C@H]1C(=O)NCc1ccccc1,0,nt,nt,nt,nt,nt
Cc1ccc2nc(/C(C#N)=C/c3ccc(O)c(O)c3)[nH]c2c1,0,nt,nt,nt,-2,28*
O=C(O)c1cccc(-n2cc(-c3cccc(C(F)(F)F)c3)cn2)c1,0,nt,nt,nt,34,0
Cc1ccc(O)c(C(=O)c2cc(C#N)c(=O)n(-c3c(C)n(C)n(-c4ccccc4)c3=O)c2)c1,2,5,-14,-10,22,4
CCOC(=O)c1c(NC(=O)CSc2nnnn2C)sc(C)c1C,0,-1,-10,-2,17,6
O=C(CC1C(=O)N(c2ccccc2)C(=S)N1c1ccccc1)c1ccccc1 (configuration not stated),0,-1,2,2,9,-1
CCc1cc2c(COC(=O)c3c(C)noc3C)cc(=O)oc2cc1O,1,2,86*,51*,16,18*
CSCCC(NS(=O)(=O)c1ccccc1F)C(=O)Nc1ccncc1 (configuration not stated),0,nt,nt,nt,nt,nt
N#CC1=C(N)N2C(=C(C#N)C13CCN(Cc1ccccc1)CC3)Nc1ccccc12,-7,0,19,12,7,34*
COC(=O)[C@H](CC(C)C)N(CCCc1cn(Cc2ccccc2)nn1)S(=O)(=O)c1ccccc1Br,0,nt,nt,nt,nt,nt
COC(=O)[C@]12C[C@H](CC(=O)NCc3cccs3)C(=O)N(Cc3ccc4c(c3)OCO4)C1=C[C@H](C(C)(C)C)O[C@@H]2C,0,nt,nt,nt,nt,nt
COc1ccc(CCc2nnc(NS(C)(=O)=O)s2)cc1,0,nt,nt,nt,-7,27*
c1ccc2nc3c(nc2c1)c1ccccc1n3CCN1CCOCC1,1,-1,-8,-4,21,?
O=C(Cn1cc([N+](=O)[O-])cn1)NCc1cc2ccccc2[nH]1,-1,-1,0,-1,-1,-1
CCOC(=O)NN1C(=O)c2ccccc2NC1c1ccccn1 (configuration not stated),10,2,2,nt,5,-3
CC(=O)N1c2ccc(S(=O)(=O)N3CCC(C(=O)NCc4ccc(N(C)C)cc4)CC3)cc2CC1C (configuration not stated),1,nt,nt,nt,25,67*
CN1C(=O)/C(=C\C=C2/CCCN2C)N(C)C1=S,0,1,-31,-14,24,?
SMILES,proKLK7 act,Wee1 stabilizer,Runt-SMMHC FRET,Runt-CBFb FRET,AI-2 QS mod,RanGTP-Impb inh
CC(=O)N1CCc2c(sc(NC(=O)C3CCCN3S(=O)(=O)c3cccs3)c2C(N)=O)C1 (configuration not stated),-1,nt,nt,nt,0,-6
CN(C)CCCC(C)(O)C(C)(C)c1ccccc1 (configuration not stated),-1,0,-3,73*,13,-3
CCC(=O)c1ccc(OCC(O)CNC2CCCC2)cc1 (configuration not stated),0,nt,nt,nt,20,-2
Nc1nnc(SCC(=O)Nc2cccc(S(N)(=O)=O)c2)s1,0,0,-3,0,5,-1
Cc1ccc(CCNS(=O)(=O)c2cc(Br)cnc2N)cc1,1,nt,nt,nt,19,1
NC(=S)NC1CC2CC1C1C=CCC21 (configuration not stated),0,9.5*,-4,0,3,4
FC(F)(F)c1cc(-c2cccs2)nc2cc(-c3cccs3)nn12,-7,3,-32,-5,13,43*
CCOC(=O)CN1C(=O)S/C(=C/c2cccc([N+](=O)[O-])c2O)C1=O,0,10*,-6,-11,18,-5
CCN(CC)c1ccc2cc(S(=O)(=O)c3ccc(Cl)cc3)c(=O)oc2c1,-1,5,81*,6,17,128*
COCCNC(=S)N(C)[C@H]1C[C@H]2c3cc(-c4ccccc4)ccc3CCN2C(=O)[C@H]1[C@H](C)O,0,nt,nt,nt,nt,nt
CCOC(=O)c1c(NC(=O)CSc2nnc(C)o2)sc(C)c1C,0,9.8*,-2,-1,16,6
CCn1c(C)nc2cc(C(=O)NNC(=S)NC(=O)c3ccc(OC)cc3)ccc21,0,2,5,6,-85*,-2
CCOC(=O)c1c(-c2cccs2)csc1NC(=O)C(C)(C)C,-1,-1,-6,110*,20,-3
O=C1C2C3CC(C(Br)C3Br)C2C(=O)N1c1nccs1 (configuration not stated),-1,nt,nt,nt,16,0
COC(=O)C1=C(C)N(CCc2c[nH]c3ccc(OC)cc23)C(=O)C1,1,5,-9,-1,32,2
O=C(CN1CCOCC1)Nc1ccccc1Cl,-1,0,-1,0,8,-2
N#Cc1c(SCc2ccccc2)sc(C(=O)c2ccccc2)c1N,0,9.2*,1,7,22,6
CC(C)OCCCNC(=O)NC(=O)c1ccc(Cl)cc1,-1,-4,0,1,6,1
